CHOP inhibitor = inhibitors of CHOP induction in ER stress response. hit rate 3.8% among 220,000. CHO-K1 CHOP-promoter luciferase, tunicamycin-induced, 15-18 h. AID 2732. inhibition, % at 10 µM;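 active = compounds that reduced the stress-induced luciferase reporter signal by more than about 70% of percent inhibition, limit read from the data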;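 note: 0% = tunicamycin plus vehicle and 100% = wells without tunicamycin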
CTSL1 counter = counter-screen for PFM18AAP inhibitors: inhibitors of F. hepatica cathepsin L1. recombinant F. hepatica cathepsin L1, Z-Leu-Arg-MCA fluorescence. inhibition, % at 5.96 µM. hit rate 0.49% among 300,000. AID 1906;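 active = inhibition above the mean of all tested compounds plus 3 SD, set per screening campaign, cut at about 17% in these data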;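 note: 0% = plate median of test compound wells and 100% = 1 µM Z-Phe-Ala-diazomethylketone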
XBP1 UPR activ = activators of adaptive arm of unfolded protein response (XBP1) | CHO-XBP1 luciferase reporter, IRE1-XBP1 UPR activation, luminescence; percent of tunicamycin response, DMSO as zero | activation, % at 20 µM | hit rate 0.33% among 330,000 | AID 463104;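 active = versus positive control, 20 µM dose yields 30% or more activation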;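 note: 100% = tunicamycin at 10 µg/mL and 0% = DMSO only wells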
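Signal: luciferase luminescence; Assay system: CHO-XBP1 luciferase reporter cells; Amount: one thousand reporter cells per well; Dosing: 20 µM single concentration, DMSO 1%; Benchmarks: high control tunicamycin 10 µg/mL final, low control DMSO vehicle only; Schedule: 6 h compound exposure at 37 °C, 5% CO2; Evaluation: percent activation relative to tunicamycin reference.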
UCH37 DUB inh = inhibitors of human deubiquitinating enzyme UCH37; Q9Y5K5; purified proteasome/UCH37, Ub-AMC cleavage fluorescence; inhibition, % (test concentration not listed); hit rate 0.33% among 330,000; AID 588478;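 active = mean inhibition over replicate wells above about 20%, limit read from the data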;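 note: 0% = compound-free wells with enzyme and 100% = wells lacking proteasome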
Target sequence (Q9Y5K5 whole entry, looked up): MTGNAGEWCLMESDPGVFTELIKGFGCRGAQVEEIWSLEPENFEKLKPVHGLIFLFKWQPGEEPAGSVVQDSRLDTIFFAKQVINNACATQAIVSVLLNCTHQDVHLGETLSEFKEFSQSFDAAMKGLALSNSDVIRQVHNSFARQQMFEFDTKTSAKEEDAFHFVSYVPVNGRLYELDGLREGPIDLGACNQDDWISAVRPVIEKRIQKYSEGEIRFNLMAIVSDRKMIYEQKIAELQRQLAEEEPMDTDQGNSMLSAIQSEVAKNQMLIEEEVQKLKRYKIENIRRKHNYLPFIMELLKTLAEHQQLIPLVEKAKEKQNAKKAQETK
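Test system – human UCH37 enzyme supplied as purified proteasome complex · Incubation – 30 min preincubation with enzyme, 25 min cleavage at room temperature · Detection – AMC fluorescence from Ub-AMC cleavage, excitation 355 nm, emission 460 nm · Benchmarks – no-proteasome wells (full inhibition) and compound-free wells (no inhibition)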
UPR CHOP act = apoptotic UPR (CHOP) activation. CHO-CHOP luciferase reporter, luminescence; percent of tunicamycin response over DMSO baseline. activation, % at 10 µM. hit rate 0.34% among 330,000;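 active = at 10 µM dose, activation of 40% or more, normalized to positive control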;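 note: 100% = tunicamycin at 10 µg/mL and 0% = DMSO alone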
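Test system: CHO CHOP reporter cells. Input: 500 CHO-CHOP cells per well. Medium: F12 with 10% FBS. Technique: luciferase luminescence. Measure: percent activation relative to tunicamycin control. Dosing: 10 µM compound, 0.5% DMSO. Timing: 16-18 h cell attachment, then 6 h compound exposure, 37 °C.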
The depositor's hits bear a star; i = inactive; / = no result shown. This is one part of a sample in which hits are shown more often than they occur.

SMILES	CHOP inhibitor	CTSL1 counter	XBP1 UPR activ	UCH37 DUB inh	UPR CHOP act
O=C(Cn1c(=O)oc2cc(S(=O)(=O)N3CCCCCC3)ccc21)NC1CCCCCCC1	33	17*	2	0	-2
Cc1ccc(C(=O)ONc2ccc(N=O)cc2)cc1	19	3	-4	6	5
CCCCn1c(=N)n(CC(=O)c2ccc([N+](=O)[O-])cc2)c2ccccc21	33	-5	3	/	0
O=C(NN=Cc1cnc(N2CCCCC2)s1)c1ccc(C(F)(F)F)cc1	/	/	/	-6	/
COc1ccc(-n2c(C)nc3c(cnn3-c3ccc(C)c(C)c3)c2=O)cc1	73*	4	-2	3	2
O=C(COC(=O)CNC(=O)C1CCCCC1)Nc1ccc(Cl)cc1F	2	34*	-1	-2	-2
Cc1cccc(N2CCN(C(=O)C3CCN(S(=O)(=O)c4cccc5nsnc45)CC3)CC2C)c1 (stereo not drawn)	83*	-1	1	4	6
CCCCNC(=O)C(=O)N/N=C/c1cccc(Br)c1	71*	2	2	/	0
CCOc1ccc2nc(SCC(=O)NC(=O)NCc3ccco3)sc2c1	75*	-1	-2	3	-1
CCC(=O)N(Cc1ccco1)c1nc(-c2ccc(OC)cc2)cs1	0	-1	7	-1	2
CCOc1ccc(S(=O)(=O)NC(C)(C)C)cc1-c1nc2c(C(C)(C)C)nn(C)c2c(=O)[nH]1	81*	12	-2	0	2
O=C(CON=C1CCCc2nonc21)Nc1ccccc1Cl	/	/	/	-1	/
Cc1ccc(C=NNC(=O)CSc2nc3nc(C)cc(C)n3n2)cc1	/	/	/	5	/
NS(=O)(=O)c1ccc(CCNC(=O)CNCCc2ccc(C(F)(F)F)cc2)cc1	/	4	-4	2	1
CC1CCCN(S(=O)(=O)c2ccc(C(=O)Nc3nnc(-c4ccccn4)o3)cc2)C1 (stereo not drawn)	5	-2	-1	9	-3
O=c1c2ccccc2[nH]c(=S)n1CCc1ccccc1	73*	-3	5	5	2
NC(=NC(=O)c1ccc(OCC(F)(F)F)nc1)c1ccccc1	25	-6	-1	4	0
COc1ccccc1Oc1ccc2c(c1)C(=O)N(c1cccc3ncccc13)C2=O	63	/	/	3	/
COc1cc(S(=O)(=O)NCCN2CCOCC2)c(OC)cc1Cl	78*	2	1	2	0
COc1ccc(C=NNC(=O)Nc2cccc3nsnc23)c(OC)c1	/	/	/	-15	/
CN(CC(=O)Nc1ccccc1Cl)C(=O)COC(=O)c1cccs1	/	/	4	5	2
CN(C)c1ccc(NC(=O)C(=O)NCCOc2ccccc2)cc1	70*	-4	0	2	-1
O=S1(=O)N=C(NN=Cc2ccccn2)c2ccccc21	/	/	/	4	/
COc1ccc(C=NNC(=O)c2ccncc2)c(OC)c1	/	/	/	13	/
O=C(/C=C/c1ccccc1)NC(NC(=S)Nc1ccc(Cl)cc1Cl)C(Cl)(Cl)Cl (stereo not drawn)	81*	5	6	/	31
SMILES	CHOP inhibitor	CTSL1 counter	XBP1 UPR activ	UCH37 DUB inh	UPR CHOP act
CC(=NOCc1ccccc1)c1c(O)cc(C(C)C)n(-c2ccccc2)c1=O	/	/	/	-3	/
OC(CCN1CCOCC1)(c1ccc(Cl)cc1)C1CCCCC1 (stereo not drawn)	80*	6	-1	-1	-1
Cc1ccc(OCC(=O)NN=Cc2ccncc2)cc1C	/	/	/	1	/
CC1CCN(C(=O)c2ccc(CNc3c(N4CCCC4)c(=O)c3=O)cc2)CC1	6	18*	-2	0	0
COCCCNC(=S)NN=Cc1ccc(OC)c(Br)c1	/	/	/	1	/
O=C(O)c1cccc(Cn2c(Cl)c(C=NNC(=O)c3cc4ccccc4cc3O)sc2=O)c1	/	/	/	22*	/
Cc1ccc(C=NNC(=O)Cn2nnc(N)n2)o1	/	/	/	5	/
Cc1ccc(-c2nnc3n2N=C(c2ccc(Br)cc2)CS3)cc1	89*	3	29	6	0
O=C(Nc1cccc([N+](=O)[O-])c1)Nc1cccc([N+](=O)[O-])c1	84*	-5	4	6	1
Oc1nc(Nc2cccc(Cl)c2)sc1/C=C1\C=Nc2ccccc21	79*	3	-2	3	5
Cc1cc(C)c(S(=O)(=O)/N=C2/C=C(SCC(=O)O)C(=O)c3ccccc32)cc1C	-20	/	-2	/	1
CC1=NN(c2ccccc2)C(=O)C1N=Nc1ccc(S(N)(=O)=O)cc1 (stereo not drawn)	7	19*	8	8	-1
COC(=O)c1ccc(NC(=S)N2CCN(Cc3ccc(Cl)cc3)CC2)cc1	89*	0	-2	2	-3
O=C(CN1CCCc2ccccc21)NN=Cc1ccc(F)cc1F	/	/	/	1	/
O=C1c2cccc3c(N4CCCCC4)ccc(c23)C(=O)N1c1ccc(O)cc1	106*	2	6	-1	1
CC(C)c1ccc(S(=O)(=O)N2CCN(CC(=O)c3ccc(O)c(O)c3)CC2)cc1	/	0	19	/	19
Cc1cccc(C)c1Nc1c(-c2ccccn2)nc2ccccn12	71*	11	4	-1	8
Fc1nc(F)c(F)c(NCCCNc2c(F)c(F)nc(F)c2F)c1F	88*	1	0	5	1
O=C(O)c1cccc(Cn2c(Cl)c(C=NNC(=O)c3ccccc3O)sc2=O)c1	/	/	/	13	/
CN(C)c1ccc(C(=O)Nc2nc3c(s2)CCCC3)cc1	92*	0	-7	-6	-6
C/C(N)=C(/C#N)C(=O)COC(=O)CC1CCCC1	/	3	2	-1	3
Cn1cnc([N+](=O)[O-])c1NC(C)(C)C	27	2	-4	9	0
CC(C)(C)c1cnnn1-c1ccc(C=O)cc1	-12	-2	1	2	2
CN1/C(=C\C(=O)Nc2ccc(Cl)cc2)C(C)(C)c2ccccc21	39	8	-1	6	0
CCN(CC)c1ccc2cc(C(C)=O)c(=O)oc2c1	-16	9	1	10	3

Compound activity deposited in PubChem by several laboratories.
